According to article PMC3306499 (ACS Chemical Biology, 2012):

Tests used:
HIV-1 RNase H = HIV-1 RNase H (Human immunodeficiency virus type 1 group M subtype B, UniProt P04585); experiment: HIV-1 RNase H inhibition assay; type: biochemical; settings: read-out: IC50 Values RNase H; A3G inhibitors, this study
human A3G (APOBEC3G) = human A3G (APOBEC3G) (Homo sapiens, UniProt Q9HC16); experiment: fluorescence-based ssDNA cytosine deaminase assay, A3G; type: biochemical; settings: read-out: IC50 Values A3G; dose response, purified full-length A3G-mycHis
Chain of human A3G (APOBEC3G) (Q9HC16 whole entry): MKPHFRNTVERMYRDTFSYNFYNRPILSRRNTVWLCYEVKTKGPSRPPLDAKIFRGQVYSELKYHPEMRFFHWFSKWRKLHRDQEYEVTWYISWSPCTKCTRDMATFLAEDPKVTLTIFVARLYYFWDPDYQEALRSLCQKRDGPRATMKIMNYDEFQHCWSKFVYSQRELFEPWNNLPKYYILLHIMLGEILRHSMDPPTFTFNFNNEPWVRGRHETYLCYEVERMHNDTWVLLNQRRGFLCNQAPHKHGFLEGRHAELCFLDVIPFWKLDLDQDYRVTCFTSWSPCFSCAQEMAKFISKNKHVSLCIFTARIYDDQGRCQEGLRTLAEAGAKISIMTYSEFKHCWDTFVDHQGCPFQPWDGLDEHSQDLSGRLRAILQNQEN

A3G-ssDNA complex = A3G-ssDNA complex (Homo sapiens, UniProt Q9HC16); experiment: EMSA of A3G-ssDNA complex formation; type: binding; settings: 0.64 μM A3G, 0.08 μM ssDNA, 50 μM compound, dose response 2, 5, 10 μM
Chain of A3G-ssDNA complex (Q9HC16 whole entry, one chain of several): as the sequence (Q9HC16 whole entry) above

A3G-C308A = A3G-C308A (Homo sapiens, UniProt Q9HC16, C308A); experiment: deaminase assay with A3G-C308A mutant; type: biochemical; settings: varying concentrations, parallel to wildtype A3G
Chain of A3G-C308A (Q9HC16 whole entry C308A): as the sequence (Q9HC16 whole entry) above, with C308A counted along it
How it was run: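 Full-length human A3G-C308A-mycHis and wildtype A3G were purified from HEK293T cells via the C-terminal His6 tag and assayed in parallel over varying test compound concentrations. Enzyme was diluted in Tris pH 7.4 buffer with protease inhibitors, then incubated 2 h at 37 °C with 10 pmol 6-FAM/TAMRA ssDNA and UDG. NaOH was added for 30 min at 37 °C, then neutralised. Fluorescence read at ex 490/em 520 nm.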

A3G C321A = A3G C321A (Homo sapiens, UniProt Q9HC16, C321A); experiment: deaminase assay with A3G-C321A mutant; type: biochemical; settings: dose response, parallel to wildtype A3G
Chain of A3G C321A (Q9HC16 whole entry C321A): as the sequence (Q9HC16 whole entry) above, with C321A counted along it
How it was run: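 Wildtype A3G and the C321A mutant were purified side by side as myc-His proteins (>80% homogeneity) from HEK293T cells and tested at varying test compound concentrations. Reactions ran 2 h at 37 °C with 6-FAM/TAMRA ssDNA and UDG, followed by NaOH cleavage, neutralisation and fluorescence at 490/520 nm. Triplicates were normalised to DMSO-only controls and given as mean with SD.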

murine model of diabetes = settings: oral dosing; cited from earlier work
[1] = biological target: E. coli uracil DNA glycosylase (UDG) (Escherichia coli, UniProt P12295); experiment: UDG assay; type: biochemical; settings: read-out: IC50 Values UDG; no deaminase, uracil ssDNA substrate
Chain of E. coli uracil DNA glycosylase (UDG) (P12295 whole entry): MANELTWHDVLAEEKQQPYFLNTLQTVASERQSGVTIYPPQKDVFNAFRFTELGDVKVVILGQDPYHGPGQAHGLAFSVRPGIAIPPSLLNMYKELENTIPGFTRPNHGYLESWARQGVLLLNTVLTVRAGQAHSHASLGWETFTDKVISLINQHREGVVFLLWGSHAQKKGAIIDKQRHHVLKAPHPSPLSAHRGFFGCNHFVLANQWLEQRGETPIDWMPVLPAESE

full-length A3G Cys321 = full-length A3G Cys321 (Homo sapiens, UniProt Q9HC16); experiment: LC-MS/MS of tryptic peptides of inhibitor-treated A3G; type: binding; settings: full-length A3G incubated with compound, in-gel trypsin digestion
Chain of full-length A3G Cys321 (Q9HC16 whole entry): as the sequence (Q9HC16 whole entry) above

human A3A (APOBEC3A) = human A3A (APOBEC3A) (Homo sapiens, UniProt P31941); experiment: fluorescence-based ssDNA cytosine deaminase assay, A3A; type: biochemical; settings: read-out: IC50 Values A3A; dose response, purified A3A-mycHis
Chain of human A3A (APOBEC3A) (P31941 whole entry): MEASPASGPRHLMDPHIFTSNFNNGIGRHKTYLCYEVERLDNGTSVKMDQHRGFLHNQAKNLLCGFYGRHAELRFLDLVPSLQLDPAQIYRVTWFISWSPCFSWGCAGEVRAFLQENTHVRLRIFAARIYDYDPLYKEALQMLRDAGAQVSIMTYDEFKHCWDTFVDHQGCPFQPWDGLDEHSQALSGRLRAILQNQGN

CN(N=O)c1ccc(O)c(O)c1 [MN30, Methyl-3,4-dephostatin]
IC50 (HIV-1 RNase H): > 25 µM
IC50 (human A3G (APOBEC3G)): 9.1 µM
inhibition of A3G's ssDNA binding activity (A3G-ssDNA complex formation) (A3G-ssDNA complex): no inhibition
susceptibility of A3G-C308A deaminase activity to inhibition (A3G-C308A): wildtype susceptibility
susceptibility of A3G C321A deaminase activity to inhibition (A3G C321A): fully resistant
efficacy in a murine model of diabetes (murine model of diabetes): demonstrated efficacy
IC50 [1]: > 200 µM
mass addition to C321 containing tryptic peptide (covalent modification) (full-length A3G Cys321): 167.11 Da
IC50 (human A3A (APOBEC3A)): > 200 µM
